The values that follow come from ChEMBL document CHEMBL4373681, “Aurantiamide-related dipeptide derivatives are formyl peptide receptor 1 antagonists” (Medchemcomm, 2019).

Test [1] deals with T1, N-formyl peptide receptor 2 (Homo sapiens, UniProt P25090).
T1 sequence (P25090 whole entry): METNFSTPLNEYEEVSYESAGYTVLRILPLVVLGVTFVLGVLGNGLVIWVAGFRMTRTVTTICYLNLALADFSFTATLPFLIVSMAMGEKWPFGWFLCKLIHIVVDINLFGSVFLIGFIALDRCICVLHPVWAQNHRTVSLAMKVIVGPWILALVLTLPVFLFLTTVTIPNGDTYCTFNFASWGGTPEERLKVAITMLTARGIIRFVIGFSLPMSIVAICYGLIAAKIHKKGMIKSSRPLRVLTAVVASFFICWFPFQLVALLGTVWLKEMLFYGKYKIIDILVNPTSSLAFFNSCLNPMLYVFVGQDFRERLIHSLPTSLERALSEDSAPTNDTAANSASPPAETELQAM
Description: Agonist activity at FRP2 (unknown origin) transfected in human HL60 cells assessed as calcium mobilization incubated for 30 mins and measured for 5 sec for 240 sec by fluorometry. The following applies: for pEC50: read-out: EC50. The format is functional, cell-based. An outline of the steps: (§1)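 Stably transfected HL60 cells, with G418 dropped in the final culture round, loaded with Fluo-4 AM (1.25 µg/mL final) for 30 min at 37 °C in the dark. Cells were washed into HBSS with Ca2+/Mg2+ plus 10 mM HEPES, 2×10^5 cells/well. Compound added by injector, fluorescence (ex 485/em 538 nm) read every 5 s for 240 s at room temperature. Peak change over baseline in the first 3 min; EC50 by nonlinear regression.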
(A change in cytosolic calcium serves as a functional read-out for many receptors and channels.)

For test [2], the target named is T2, fMet-Leu-Phe receptor (Homo sapiens, UniProt P21462).
T2 sequence (P21462 whole entry): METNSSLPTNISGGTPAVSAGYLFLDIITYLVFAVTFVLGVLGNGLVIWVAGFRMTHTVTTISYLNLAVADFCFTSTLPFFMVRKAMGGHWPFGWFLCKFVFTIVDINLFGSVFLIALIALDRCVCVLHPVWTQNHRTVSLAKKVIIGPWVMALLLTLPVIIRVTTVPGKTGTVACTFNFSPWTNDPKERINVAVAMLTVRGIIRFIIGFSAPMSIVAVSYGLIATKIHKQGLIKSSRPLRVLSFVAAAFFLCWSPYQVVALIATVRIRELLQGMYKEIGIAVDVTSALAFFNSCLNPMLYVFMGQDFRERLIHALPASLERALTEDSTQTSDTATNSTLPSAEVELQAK
Briefly: Antagonist activity against FPR1 (unknown origin) transfected in human HL60 cells assessed as calcium mobilization preincubated for 30 mins followed by fMLF addition and measured for 5 sec for 240 sec by fluorometry. It is filed as functional, cell-based. An outline of the steps: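 FPR1-HL60 cells or donor neutrophils, Fluo-4 AM-loaded (1.25 µg/mL final, 30 min, 37 °C), in HBSS+/10 mM HEPES, 2×10^5 cells/well. Compound pretreatment 30 min at room temperature, then 5 nM fMLF. Peak fluorescence rise (485/538 nm) in the first 3 min was normalized to 5 nM fMLF alone (100%). IC50 from 5–6-point curves by nonlinear regression; maximal antagonist concentration ~50 μM.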

The target in test [3] is T2, fMet-Leu-Phe receptor. Briefly: Agonist activity at FPR1 (unknown origin) transfected in human HL60 cells assessed as calcium mobilization incubated for 30 mins and measured for 5 sec for 240 sec by fluorometry. It is filed as functional, cell-based. In short, it runs like this: as §1
In test [4] the target is T1, N-formyl peptide receptor 2. Description: Antagonist activity against FPR2 (unknown origin) transfected in human HL60 cells assessed as calcium mobilization preincubated for 30 mins followed by WKYMVM addition and measured for 5 sec for 240 sec by fluorometry. The format is functional, cell-based. In short, it runs like this:
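FPR2-transfected HL60 cells, Fluo-4 AM-loaded (1.25 µg/mL final, 30 min, 37 °C), in HBSS+/10 mM HEPES, 2×10^5 cells/well. 30 min room-temperature compound pretreatment, then 5 nM WKYMVM. Peak fluorescence rise (485/538 nm) in the first 3 min, normalized to 5 nM WKYMVM alone (100%). IC50 by nonlinear regression of 5–6-point curves.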

The target in test [5] is T2, fMet-Leu-Phe receptor. Description: Agonist activity at FPR1 in human neutrophils assessed as calcium mobilization incubated for 30 mins and measured for 5 sec for 240 sec by fluorometry. It is filed as functional. An outline of the steps:
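Neutrophils from healthy donor blood were isolated by dextran sedimentation, Histopaque 1077 gradient and hypotonic RBC lysis. They were loaded with Fluo-4 AM (1.25 µg/mL final) for 30 min at 37 °C, then resuspended in HBSS+ with 10 mM HEPES, 2×10^5 cells/well. Compound injected; fluorescence (485/538 nm) read every 5 s for 240 s at room temperature. Peak rise over baseline in the first 3 min; EC50 by nonlinear regression.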

Test [6] addresses T2, fMet-Leu-Phe receptor. Description: Antagonist activity against FPR1 in human neutrophils assessed as calcium mobilization preincubated for 30 mins followed by fMLF addition and measured for 5 sec for 240 sec by fluorometry.
The subject of a further test is Neutrophil. Briefly: Inhibition of fMLF-induced migration of human neutrophil preincubated for 30 mins followed by fMLF stimulation and measured after 60 mins by luminescence based assay.

pEC50, pIC50: −log10 of the molar value. Non-standard residues stand in square brackets, D forms with d. Residues, ends and D or L forms follow the SMILES beside them. *: point of attachment. dCha = N[C@H](CC1CCCCC1)C(=O)O; Bz = O=C(c1ccccc1)*

Broadly, the pIC50 is −log10 of the IC50, conventionally taken in molar units. With `COC(=O)[C@H](Cc1ccccc1)NC(=O)[C@H](Cc1c[nH]c2ccccc12)NC(=O)c1ccccc1`, the EC50 result (in test [1]; on fMet-Leu-Phe receptor [3]; on fMet-Leu-Phe receptor [5]) was “Not Active” each time. The pIC50 on fMet-Leu-Phe receptor [2] is 5.24; in test [4] (read-out: IC50), 4.91; on fMet-Leu-Phe receptor [6] it was 5.62; with Neutrophil, 5.80.
On to `COC(=O)[C@H](Cc1ccccc1)NC(=O)[C@@H](Cc1c[nH]c2ccccc12)NC(=O)c1ccccc1`, for which the EC50 result (in test [1]; at fMet-Leu-Phe receptor [3]; at fMet-Leu-Phe receptor [5]) was “Not Active” in each case. Also, the values for the pIC50 at fMet-Leu-Phe receptor [2] and on fMet-Leu-Phe receptor [6] were 4.43 and 4.96, respectively. Also, the IC50 result in test [4] is recorded as “Not Active”.
With `COC(=O)[C@@H](Cc1ccccc1)NC(=O)[C@H](Cc1c[nH]c2ccccc12)NC(=O)C1CCCCC1`, the EC50 result (in test [1]; at fMet-Leu-Phe receptor [3]; at fMet-Leu-Phe receptor [5]) was “Not Active” in each case. In addition, the pIC50 at fMet-Leu-Phe receptor [2] was 6.27; on fMet-Leu-Phe receptor [6], 5.48; in the test on Neutrophil, 5.51. The IC50 entry in test [4] is “Not Active”.
As usually defined, the pEC50 is −log10 of the EC50, conventionally taken in molar units. Consider `COC(=O)[C@@H](CC(C)C)NC(=O)[C@H](Cc1c[nH]c2ccccc12)NC(=O)c1ccccc1`, for which the pEC50 in test [1] is 4.96. Further, the pIC50 at fMet-Leu-Phe receptor [2] is 4.61; on fMet-Leu-Phe receptor [6], 4.84. The EC50 entry on fMet-Leu-Phe receptor [3] and on fMet-Leu-Phe receptor [5] was “Not Active” each time. Also, the IC50 entry in test [4] is listed as “Not Active”.
Consider `COC(=O)[C@H](NC(=O)[C@H](Cc1c[nH]c2ccccc12)NC(=O)c1ccccc1)C(C)C`, for which the EC50 result (in test [1]; at fMet-Leu-Phe receptor [3]; on fMet-Leu-Phe receptor [5]) was “Not Active” in each case. The figures for the pIC50 at fMet-Leu-Phe receptor [2] and at fMet-Leu-Phe receptor [6] were 4.93 and 4.60, respectively. Moreover, the IC50 result in test [4] was “Not Active”.
As to `COC(=O)[C@@H](Cc1ccccc1)NC(=O)[C@@H](Cc1c[nH]c2ccccc12)NC(=O)c1ccccc1`, the EC50 entry (in test [1]; at fMet-Leu-Phe receptor [3]; at fMet-Leu-Phe receptor [5]) was “Not Active” throughout. Besides, the pIC50 on fMet-Leu-Phe receptor [2] was 4.78; at fMet-Leu-Phe receptor [6] it was 4.50. Moreover, the IC50 entry in test [4] is given as “Not Active”.
Consider `COC(=O)[C@@H](Cc1ccccc1)NC(=O)[C@H](Cc1c[nH]c2ccccc12)NC(=O)CC(C)C`, for which the EC50 result (in test [1]; at fMet-Leu-Phe receptor [3]; on fMet-Leu-Phe receptor [5]) was “Not Active” in each case. In addition, the pIC50 on fMet-Leu-Phe receptor [2] was 4.71; on fMet-Leu-Phe receptor [6], 4.56. Further, in test [4], the IC50 result is “Not Active”.
With `COC(=O)[C@@H](Cc1ccccc1)NC(=O)[C@H](Cc1c[nH]c2ccccc12)NC(=O)OC(C)(C)C`, in test [1], the pEC50 is 4.98. Besides, the pIC50 at fMet-Leu-Phe receptor [2] was 4.77; on fMet-Leu-Phe receptor [6], 4.90. Besides, the EC50 result at fMet-Leu-Phe receptor [3] and at fMet-Leu-Phe receptor [5] was “Not Active” throughout. In addition, the IC50 entry in test [4] is listed as “Not Active”.
Take `COC(=O)[C@@H](Cc1ccccc1)NC(=O)[C@H](Cc1c[nH]c2ccccc12)NC(=O)c1ccccc1`: the EC50 result (in test [1]; at fMet-Leu-Phe receptor [3]; on fMet-Leu-Phe receptor [5]) was “Not Active” throughout. Also, the pIC50 is 6.35 on fMet-Leu-Phe receptor [2], 6.74 on fMet-Leu-Phe receptor [6] and 6.32 in the test with Neutrophil. Also, the IC50 entry in test [4] is “Not Active”.
`COC(=O)[C@@H](CC1CCCCC1)NC(=O)[C@H](Cc1c[nH]c2ccccc12)NC(=O)c1ccccc1` (Bz-Trp-[dCha]-OMe): the EC50 result (in test [1]; on fMet-Leu-Phe receptor [3]; on fMet-Leu-Phe receptor [5]) was “Not Active” throughout. The values for the pIC50 on fMet-Leu-Phe receptor [2], on fMet-Leu-Phe receptor [6] and in the test on Neutrophil were 6.17, 6.92 and 6.21, respectively. Further, the IC50 entry in test [4] is “Not Active”.
